Assay results reported in ChEMBL document CHEMBL1158356, “Synthesis, anti-tuberculosis activity and 3D-QSAR study of amino acid conjugates of 4-(adamantan-1-yl) group containing quinolines” (Eur J Med Chem, 2009).
pIC50: −log10 of the molar value. In brackets after ≈: the same amount, converted by molar mass.

Tests used:
[1] = tested on: Mycobacterium tuberculosis; test: Antimycobacterial activity against rifampicin/isoniazid-susceptible Mycobacterium tuberculosis H37Rv ATCC 27294 by BACTEC 460 radiometric method; format: functional, organism-based
Procedure, shortened: (§1)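 Radiometric BACTEC 460 growth test on H37Rv (ATCC 27294). Compounds reaching at least 90% inhibition at 6.25 were retested at the lower concentrations 3.125 and 1.0, with % inhibition recorded. […] Isoniazid served as the reference standard.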

Vero = test: Cytotoxicity against african green monkey Vero cells up to 50 ug/ml; format: cell-based; settings: chlorocebus sabaeus
[2] = tested on: Mycobacterium tuberculosis; test: Antimycobacterial activity against rifampicin/isoniazid-susceptible Mycobacterium tuberculosis H37Rv ATCC 27294 at 3.125 ug/ml by BACTEC 460 radiometric method; format: functional; procedure, shortened: as §1
[3] = tested on: Mycobacterium tuberculosis; test: Antimycobacterial activity against rifampicin/isoniazid-susceptible Mycobacterium tuberculosis H37Rv ATCC 27294 at 6.25 ug/ml after 5 days by microplate alamar blue assay; format: functional; settings: H37Rv ATCC 27294, 120 h
Procedure, shortened: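 M. tuberculosis H37Rv (ATCC 27294, rifampicin- and isoniazid-susceptible) screened by Microplate Alamar Blue Assay at a single concentration of 6.25; read-out is % growth inhibition. Compounds showing fluorescence were instead tested in the BACTEC 460 radiometric system.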

Structure (SMILES) | pIC50 [1] | Activity (Vero) | inhibition at 3.125 µg/mL [2] [%] | inhibition at 6.25 µg/mL [3] [%] | MIC99 [1] [µg/mL]
COC(=O)[C@H](Cc1c[nH]cn1)NC(=O)c1cc(C23CC4CC(CC(C4)C2)C3)c2ccccc2n1 | 7.16 | Non-toxic | 99 |  | 
NCCCC[C@H](NC(=O)c1cc(C23CC4CC(CC(C4)C2)C3)c2ccccc2n1)C(=O)NN | 4.71 |  |  | 36 | 
N[C@@H](Cc1c[nH]c2ccccc12)C(=O)NNC(=O)c1cc(C23CC4CC(CC(C4)C2)C3)c2ccccc2n1 | 5.01 |  |  | 56 | 
NCCCC[C@H](N)C(=O)NNC(=O)c1cc(C23CC4CC(CC(C4)C2)C3)c2ccccc2n1 | 5.14 |  |  | 66 | 
CC(C)(C)OC(=O)N[C@@H](CCCNC(=N)N)C(=O)NNC(=O)c1cc(C23CC4CC(CC(C4)C2)C3)c2ccccc2n1 | 7.26 | Non-toxic | 99 |  | 
COC(=O)[C@H](CCC(N)=O)NC(=O)c1cc(C23CC4CC(CC(C4)C2)C3)c2ccccc2n1 | 4.94 |  |  | 55 | 
NNC(=O)[C@H](Cc1c[nH]cn1)NC(=O)c1cc(C23CC4CC(CC(C4)C2)C3)c2ccccc2n1 | 6.86 |  |  | 99 | 
NNC(=O)CNC(=O)c1cc(C23CC4CC(CC(C4)C2)C3)c2ccccc2n1 | 5.15 |  |  | 70 | 
CCC(C)[C@H](N)C(=O)NNC(=O)c1cc(C23CC4CC(CC(C4)C2)C3)c2ccccc2n1 (stereo not given in full) | 5.32 |  |  | 75 | 
NNC(=O)[C@H](CCC(N)=O)NC(=O)c1cc(C23CC4CC(CC(C4)C2)C3)c2ccccc2n1 | 4.85 |  |  | 50 | 
NCCC[C@H](NC(=O)c1cc(C23CC4CC(CC(C4)C2)C3)c2ccccc2n1)C(=O)NN | 4.91 |  |  | 48 | 
CC(C)(C)OC(=O)NCC(=O)NNC(=O)c1cc(C23CC4CC(CC(C4)C2)C3)c2ccccc2n1 | 5.06 |  |  | 60 | 
CC(C)C[C@H](N)C(=O)NNC(=O)c1cc(C23CC4CC(CC(C4)C2)C3)c2ccccc2n1 | 5.32 |  |  | 75 | 
N[C@@H](Cc1ccc(O)cc1)C(=O)NNC(=O)c1cc(C23CC4CC(CC(C4)C2)C3)c2ccccc2n1 | 4.86 |  |  | 48 | 
CC[C@H](C)[C@H](NC(=O)c1cc(C23CC4CC(CC(C4)C2)C3)c2ccccc2n1)C(=O)OC | 5.79 |  |  | 90 | 
N[C@@H](Cc1ccccc1)C(=O)NNC(=O)c1cc(C23CC4CC(CC(C4)C2)C3)c2ccccc2n1 | 5.50 |  |  | 81 | 
COC(=O)[C@H](Cc1c[nH]c2ccccc12)NC(=O)c1cc(C23CC4CC(CC(C4)C2)C3)c2ccccc2n1 | 5.38 |  |  | 75 | 
CC(C)(C)OC(=O)N[C@@H](CCC(N)=O)C(=O)NNC(=O)c1cc(C23CC4CC(CC(C4)C2)C3)c2ccccc2n1 | 4.96 |  |  | 51 | 
COC(=O)[C@H](CC(C)C)NC(=O)c1cc(C23CC4CC(CC(C4)C2)C3)c2ccccc2n1 | 5.53 |  |  | 83 | 
C[C@H](NC(=O)c1cc(C23CC4CC(CC(C4)C2)C3)c2ccccc2n1)C(=O)NN | 5.45 |  |  | 82 | 
C[C@H](N)C(=O)NNC(=O)c1cc(C23CC4CC(CC(C4)C2)C3)c2ccccc2n1 | 4.64 |  |  | 41 | 
COC(=O)[C@H](CCSC)NC(=O)c1cc(C23CC4CC(CC(C4)C2)C3)c2ccccc2n1 | 5.64 |  |  | 86 | 
CSCC[C@H](N)C(=O)NNC(=O)c1cc(C23CC4CC(CC(C4)C2)C3)c2ccccc2n1 | 5.02 |  |  | 59 | 
NNC(=O)[C@H](Cc1ccc(O)cc1)NC(=O)c1cc(C23CC4CC(CC(C4)C2)C3)c2ccccc2n1 | 4.78 |  |  | 44 | 
CSCC[C@H](NC(=O)c1cc(C23CC4CC(CC(C4)C2)C3)c2ccccc2n1)C(=O)NN | 5.18 |  |  | 68 | 
COC(=O)[C@H](C)NC(=O)c1cc(C23CC4CC(CC(C4)C2)C3)c2ccccc2n1 | 5.23 |  |  | 73 | 
NNC(=O)c1ccncc1 [ISONIAZID] |  |  |  |  | 1 (≈ 7.29 µM)
